This note sets out measurements from ChEMBL document CHEMBL1143976, “Synthesis of fluorine substituted pyrazolopyrimidines as potential leads for the development of PET-imaging agents for the GABAA receptors” (Bioorg Med Chem, 2008).

The nature of data set [1]: Distribution coefficient, log D by C-18 reversed phase method. The settings on record: octanol/water; read-out: Log D. Type of data set: physicochemical. In a few lines: (§1)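 HPLC logD per European guideline; line 4 on Multisorb RP18-7 C-18 column, line 5 on Supelcosil ABZ+Plus alkyl amide column (both 250 × 4 mm). Solvent A 5% acetonitrile/20 mM ammonium acetate held 0–5 min, then solvent B 80% acetonitrile/20 mM ammonium acetate to 40, 50 or 65 min; 1 mL/min; UV detection. SD reported.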

A short description of data set [2]: Displacement of [3H]flunitrazepam from GABAA receptor in Sprague-Dawley rat cerebellar membrane. More on the design: species or system Cerebellum. Put shortly: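 Cerebella from adult female Sprague–Dawley rats (8–10 weeks) homogenised in ice-cold 50 mM Tris-HCl pH 7.4; 20,000g membrane pellet washed repeatedly. Incubated with N-methyl-[3H]flunitrazepam (~0.3 nM final) at 21 °C for 60 min; nonspecific binding defined with zolpidem. Filtered onto PEI-presoaked GF/B, scintillation counted. IC50 by nonlinear regression from 10–12 concentrations in triplicate; ≥3 independent experiments, mean ± SD.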

A short description of data set [3]: Distribution coefficient, log D by alkyl amide reversed phase method. It is filed as physicochemical. The settings on record: octanol/water; read-out: Log D. In a few lines: as §1

As a reminder, the IC50 is the point on the concentration scale where inhibition reaches its midpoint. `CN(C(=O)c1ccc([N+](=O)[O-])cc1)c1cccc(-c2ccnc3c(C(=O)c4cccs4)cnn23)c1`: the chromatographic logD in data set [1] came to 2.51; in data set [3], 2.64. In data set [2], this molecule yielded an IC50 of 0.0159 µM.

In the case of `CC(=O)N(CCF)c1cccc(-c2ccnc3c(C(=O)c4cccs4)cnn23)c1`, the chromatographic logD in data set [1] worked out at 2.62. In addition, in data set [2], the IC50 was 0.00571 µM.

Turning to `CC(C)C(=O)N(CCCF)c1cccc(-c2ccnc3c(C(=O)c4cccs4)cnn23)c1`, the chromatographic logD in data set [1] was found to be 2.55; in data set [3], 2.68. In data set [2], the 50% inhibitory concentration (IC50) stood at 0.0377 µM.

Regarding `CN(C(=O)c1ccc(F)cc1)c1cccc(-c2ccnc3c(C(=O)c4cccs4)cnn23)c1`, the chromatographic logD in data set [1] is 2.64; in data set [3], 2.63. Moreover, the half-maximal inhibitory concentration (IC50) in data set [2] came out at 0.0141 µM.

On to `CC(=O)N(C)c1cccc(-c2ccnc3c(C(=O)c4ccc(F)cc4)cnn23)c1`, for which the chromatographic logD in data set [1] was found to be 2.34; in data set [3], 2.38. Moreover, the half-inhibitory concentration (IC50) in data set [2] was 0.0533 µM.

Consider `CC(=O)N(CCCCF)c1cccc(-c2ccnc3c(C(=O)c4cccs4)cnn23)c1`, for which, in data set [1], the chromatographic logD is 2.48. In addition, the 50% inhibitory concentration (IC50) in data set [2] was found to be 0.00598 µM.

Molecule `CCC(=O)N(CCCF)c1cccc(-c2ccnc3c(C(=O)c4cccs4)cnn23)c1` had an IC50 in data set [2] of 0.00526 µM. This lies in the single-digit nanomolar range.

Take `CC(=O)N(CCCF)c1cccc(-c2ccnc3c(C(=O)c4cccs4)cnn23)c1`: the chromatographic logD in data set [1] came out at 2.35; in data set [3], 2.38. Also, the IC50 in data set [2] was determined as 0.00278 µM.

Regarding `CN(CCF)c1cccc(-c2ccnc3c(C(=O)c4cccs4)cnn23)c1`, the chromatographic logD was 2.66 in data set [1] and 2.69 in data set [3]. The IC50 in data set [2] came to 0.0178 µM.

With `CC(=O)N(C)c1cccc(-c2ccnc3c(C(=O)c4cccs4)cnn23)c1` [INDIPLON], the chromatographic logD in data set [1] turned out to be 2.26; in data set [3], 2.23. Also, the IC50 in data set [2] worked out at 0.00329 µM.
